Reference: paper PMC9116722 (Cancer chemotherapy and pharmacology, 2022)
“Also recorded” adds a separate entry of the source.

Assay: Adverse events
Format: in vivo, human
Summary of the method: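 Patients with germline BRCA-mutated cancers, or BRCA-wildtype TNBC or platinum-refractory ovarian cancer, took oral drug continuously twice daily in 28-day cycles. There were nine dose levels from 50 to 500 mg BID under 3+3 escalation, run separately per cohort after the first DLT. Toxicities were graded by CTCAE v4.0, with DLTs assessed during cycle 1.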

C[C@]1(c2nc3c(C(N)=O)cccc3[nH]2)CCCN1 [veliparib]
Any Grade 3 toxicity (BRCAmut, DL9 500/500 mg AM/PM): 1 (14) number of patients (%)
Any Grade 4 toxicity (BRCAmut, DL9 500/500 mg AM/PM): 1 (14) number of patients (%)
Appendicitis, Grade 3 (BRCAmut, DL9 500/500 mg AM/PM): 0 number of patients (%)
Aspartate aminotransferase increased, Grade 3 (BRCAmut, DL9 500/500 mg AM/PM): 0 number of patients (%)
Dehydration, Grade 3 (BRCAmut, DL9 500/500 mg AM/PM): 0 number of patients (%)
Dyspnea, Grade 4 (BRCAmut, DL9 500/500 mg AM/PM): 1 (14) number of patients (%)
Fatigue, Grade 3 (BRCAmut, DL9 500/500 mg AM/PM): 0 number of patients (%)
Headache, Grade 3 (BRCAmut, DL9 500/500 mg AM/PM): 0 number of patients (%)
Hypophosphatemia, Grade 3 (BRCAmut, DL9 500/500 mg AM/PM): 0 number of patients (%)
Lymphocyte count decreased, Grade 3 (BRCAmut, DL9 500/500 mg AM/PM): 1 (14) number of patients (%)
Lymphocyte count decreased, Grade 4 (BRCAmut, DL9 500/500 mg AM/PM): 0 number of patients (%)
Nausea, Grade 3 (BRCAmut, DL9 500/500 mg AM/PM): 0 number of patients (%)
Platelet count decreased, Grade 4 (BRCAmut, DL9 500/500 mg AM/PM): 1 (14) number of patients (%)
Thromboembolic event, Grade 3 (BRCAmut, DL9 500/500 mg AM/PM): 0 number of patients (%)
Thromboembolic event, Grade 4 (BRCAmut, DL9 500/500 mg AM/PM): 0 number of patients (%)
Urinary tract infection, Grade 3 (BRCAmut, DL9 500/500 mg AM/PM): 0 number of patients (%)
Abdominal pain, Grade 3 (BRCAmut, all dose levels): 2 (3) number of patients (%)
Alkaline phosphatase increased, Grade 3 (BRCAmut, all dose levels): 1 (1) number of patients (%)
Anemia, Grade 3 (BRCAmut, all dose levels): 1 (1) number of patients (%)
Anemia, Grade 4 (BRCAmut, all dose levels): 1 (1) number of patients (%)
Any Grade 3/4 toxicity (BRCAmut, all dose levels): 17 (24) number of patients (%)
Any Grade 3 toxicity (BRCAmut, all dose levels): 15 (21) number of patients (%)
Any Grade 4 toxicity (BRCAmut, all dose levels): 3 (4) number of patients (%)
Appendicitis, Grade 3 (BRCAmut, all dose levels): 1 (1) number of patients (%)
Aspartate aminotransferase increased, Grade 3 (BRCAmut, all dose levels): 1 (1) number of patients (%)
Dehydration, Grade 3 (BRCAmut, all dose levels): 1 (1) number of patients (%)
Dyspnea, Grade 4 (BRCAmut, all dose levels): 1 (1) number of patients (%)
Fatigue, Grade 3 (BRCAmut, all dose levels): 1 (1) number of patients (%)
Headache, Grade 3 (BRCAmut, all dose levels): 1 (1) number of patients (%)
Hypophosphatemia, Grade 3 (BRCAmut, all dose levels): 1 (1) number of patients (%)
Lymphocyte count decreased, Grade 3 (BRCAmut, all dose levels): 9 (13) number of patients (%)
Lymphocyte count decreased, Grade 4 (BRCAmut, all dose levels): 1 (1) number of patients (%)
Nausea, Grade 3 (BRCAmut, all dose levels): 2 (3) number of patients (%)
Platelet count decreased, Grade 4 (BRCAmut, all dose levels): 1 (1) number of patients (%)
Thromboembolic event, Grade 3 (BRCAmut, all dose levels): 2 (3) number of patients (%)
Thromboembolic event, Grade 4 (BRCAmut, all dose levels): 1 (1) number of patients (%)
Urinary tract infection, Grade 3 (BRCAmut, all dose levels): 1 (1) number of patients (%)
grade 3/4 decreased lymphocyte count (BRCAwt group): 18%
incidence of grade 3/4 toxicity (BRCAwt group): 29%
Any Grade 3 toxicity (BRCAwt, DL1 50/50 mg AM/PM): 0 number of patients (%)
Basilic vein thrombosis, Grade 3 (BRCAwt, DL1 50/50 mg AM/PM): 0 number of patients (%)
Dyspnea, Grade 3 (BRCAwt, DL1 50/50 mg AM/PM): 0 number of patients (%)
Fatigue, Grade 3 (BRCAwt, DL1 50/50 mg AM/PM): 0 number of patients (%)
Hypophosphatemia, Grade 3 (BRCAwt, DL1 50/50 mg AM/PM): 0 number of patients (%)
Lymphocyte count decreased, Grade 3 (BRCAwt, DL1 50/50 mg AM/PM): 0 number of patients (%)
Any Grade 3 toxicity (BRCAwt, DL2 100/50 mg AM/PM): 1 (33) number of patients (%)
Basilic vein thrombosis, Grade 3 (BRCAwt, DL2 100/50 mg AM/PM): 0 number of patients (%)
Dyspnea, Grade 3 (BRCAwt, DL2 100/50 mg AM/PM): 0 number of patients (%)
Fatigue, Grade 3 (BRCAwt, DL2 100/50 mg AM/PM): 0 number of patients (%)
Hypophosphatemia, Grade 3 (BRCAwt, DL2 100/50 mg AM/PM): 0 number of patients (%)
Lymphocyte count decreased, Grade 3 (BRCAwt, DL2 100/50 mg AM/PM): 1 (33) number of patients (%)
Any Grade 3 toxicity (BRCAwt, DL3 100/100 mg AM/PM): 0 number of patients (%)
Basilic vein thrombosis, Grade 3 (BRCAwt, DL3 100/100 mg AM/PM): 0 number of patients (%)
Dyspnea, Grade 3 (BRCAwt, DL3 100/100 mg AM/PM): 0 number of patients (%)
Fatigue, Grade 3 (BRCAwt, DL3 100/100 mg AM/PM): 0 number of patients (%)
Hypophosphatemia, Grade 3 (BRCAwt, DL3 100/100 mg AM/PM): 0 number of patients (%)
Lymphocyte count decreased, Grade 3 (BRCAwt, DL3 100/100 mg AM/PM): 0 number of patients (%)
Any Grade 3 toxicity (BRCAwt, DL6 200/200 mg AM/PM): 2 (67) number of patients (%)
Basilic vein thrombosis, Grade 3 (BRCAwt, DL6 200/200 mg AM/PM): 1 (33) number of patients (%)
Dyspnea, Grade 3 (BRCAwt, DL6 200/200 mg AM/PM): 0 number of patients (%)
Fatigue, Grade 3 (BRCAwt, DL6 200/200 mg AM/PM): 0 number of patients (%)
Hypophosphatemia, Grade 3 (BRCAwt, DL6 200/200 mg AM/PM): 0 number of patients (%)
Lymphocyte count decreased, Grade 3 (BRCAwt, DL6 200/200 mg AM/PM): 1 (33) number of patients (%)
Any Grade 3 toxicity (BRCAwt, DL7 300/300 mg AM/PM): 0 number of patients (%)
Basilic vein thrombosis, Grade 3 (BRCAwt, DL7 300/300 mg AM/PM): 0 number of patients (%)
Dyspnea, Grade 3 (BRCAwt, DL7 300/300 mg AM/PM): 0 number of patients (%)
Fatigue, Grade 3 (BRCAwt, DL7 300/300 mg AM/PM): 0 number of patients (%)
Hypophosphatemia, Grade 3 (BRCAwt, DL7 300/300 mg AM/PM): 0 number of patients (%)
Lymphocyte count decreased, Grade 3 (BRCAwt, DL7 300/300 mg AM/PM): 0 number of patients (%)
Any Grade 3 toxicity (BRCAwt, DL8 400/400 mg AM/PM): 3 (43) number of patients (%)
Basilic vein thrombosis, Grade 3 (BRCAwt, DL8 400/400 mg AM/PM): 0 number of patients (%)
Dyspnea, Grade 3 (BRCAwt, DL8 400/400 mg AM/PM): 1 (14) number of patients (%)
Fatigue, Grade 3 (BRCAwt, DL8 400/400 mg AM/PM): 1 (14) number of patients (%)
Hypophosphatemia, Grade 3 (BRCAwt, DL8 400/400 mg AM/PM): 1 (14) number of patients (%)
Lymphocyte count decreased, Grade 3 (BRCAwt, DL8 400/400 mg AM/PM): 1 (14) number of patients (%)
Any Grade 3 toxicity (BRCAwt, all dose levels): 8 (29) number of patients (%)
Basilic vein thrombosis, Grade 3 (BRCAwt, all dose levels): 1 (4) number of patients (%)
Dyspnea, Grade 3 (BRCAwt, all dose levels): 1 (4) number of patients (%)
Fatigue, Grade 3 (BRCAwt, all dose levels): 1 (4) number of patients (%)
Hypophosphatemia, Grade 3 (BRCAwt, all dose levels): 1 (4) number of patients (%)
Lymphocyte count decreased, Grade 3 (BRCAwt, all dose levels): 5 (18) number of patients (%)
patients who came off study after non-dose limiting nausea (DL7-DL9): 6 patients
all-grade decreased lymphocyte count (lymphopenia) (all patients): 38%
all-grade nausea (all patients): 65%
grade 3/4 lymphopenia (all patients): 15%
grade 3 or 4 anemia (all patients): 6%
overall tolerability (continuous single-agent): safe and tolerable; also recorded: well-tolerated
